Source: the array DNA melting data of Ke et al. (doi:10.1101/2024.01.08.574731)

Tests used:
[1] = folding enthalpy; higher = less favourable; fluorescence melt of hairpins on a sequencing array, two-state fit; conditions: sodium 0.088 M
Method in brief: (§1)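 Cy3 signals were normalised both to pre-quench Cy3 and to control constructs. They came from library hairpins carrying annealed Cy3 and quencher oligos on a sequenced MiSeq flow cell, imaged in 50 mM Na-HEPES pH 8.0, 25 mM NaCl, in 2.5 °C steps up to 60 °C. Bootstrapped two-state fits gave melting temperature and folding enthalpy, and four replicates were combined by inverse variance. Fitted temperatures were then raised by 9.35 °C to match UV melts.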

[2] = melting temperature; fluorescence melt of hairpins on a sequencing array, two-state fit, raised by 9.35 °C to match UV melts; conditions: sodium 0.088 M
Method in brief: as §1

Sequence | folding enthalpy [1] | Tm [2]
GGCAAGTCGAAAGACGCC (((..(((....)))))) | -18.2 kcal/mol | 53.1 °C
GAATACACGAAAGTGTTC (((..(((....)))))) | -13.4 kcal/mol | 27.3 °C
GTTGTGGGAAACCATAGC (.(.(((....))).).) | -12.7 kcal/mol | 27.6 °C
GTGCTCGAAAGAGCGCAC ((((((....)))..))) | -11.6 kcal/mol | 57.1 °C
GACTCAGGAAACTGAGCC (.(((((....))))).) | -16.5 kcal/mol | 43.6 °C
GCTATCCGAAAGGAAAGC (((.(((....))).))) | -31.4 kcal/mol | 49 °C
GGTTATGGAAACATAGCC ((.((((....)))).)) | -31.1 kcal/mol | 43.8 °C
GATCTGTTTACAGATC ((((((....)))))) | -44.4 kcal/mol | 58.6 °C
GGTAACCGAAAGGTCACC (((.(((....))).))) | -25 kcal/mol | 48.2 °C
GAACCTGGAAACGGGTTC (((((.(....).))))) | -39.3 kcal/mol | 50.7 °C
GATCTGCCTCAGATC ((((((...)))))) | -29.1 kcal/mol | 48.7 °C
GGCTCAGGAAACCGAGCC (((((.(....).))))) | -49.1 kcal/mol | 54.5 °C
GCAAACGAAAGTTCTTGC ((((((....)))..))) | -10 kcal/mol | 31.7 °C
GCTGTGCGAAAGCATCGC ((..(((....)))..)) | -17.9 kcal/mol | 44.6 °C
GTAATAACGAAAGTTTAC (((..(((....)))))) | -10.5 kcal/mol | 26.8 °C
GCTGGAGGAAACTTCAGC ((((.((....)).)))) | -40.8 kcal/mol | 50 °C
GAGAGGGGAAACCCTCTC (((((((....))))))) | -39 kcal/mol | 63.5 °C
CGCGGATGGCTCCGCG ((((((....)))))) | -30.6 kcal/mol | 68.9 °C
GTGCATCGAAAGATTCAC (((.(((....))).))) | -30.1 kcal/mol | 43.4 °C
GATCAAGGAGTTGATC ((((((....)))))) | -29.5 kcal/mol | 45.3 °C
GCGCTAGGAAACCAGCAC (.(((.(....).))).) | -9.67 kcal/mol | 26.8 °C
GATCCGTCTCGGATC ((((((...)))))) | -42.8 kcal/mol | 59.7 °C
CCCAGGAAACTGGG (((((....))))) | -20.4 kcal/mol | 54.3 °C

Sequence | folding enthalpy [1] | Tm [2]
GCGGTAGACCGC ((((....)))) | -25.7 kcal/mol | 60.8 °C
GATCAGGTACCTGATC ((((((....)))))) | -40.6 kcal/mol | 58.8 °C
GCGCTCCGAAAGGACCGC (((.(((....))).))) | -44.6 kcal/mol | 53 °C
GATCGGAGGTCCGATC ((((((....)))))) | -31.5 kcal/mol | 57.6 °C
GGCAATGGAAACATCGCC (((.(((....))).))) | -34.7 kcal/mol | 45.5 °C
GGCAGAGCGAAAGCTGCC (((..(((....)))))) | -28.6 kcal/mol | 61.9 °C
GAAGACGAAAGTCCGTTC ((((((....)))..))) | -8.8 kcal/mol | 27.6 °C
GTCGGAACGAAAGTTGAC (((..(((....)))))) | -10.8 kcal/mol | 32.7 °C
GATCAGTCAGCTGATC ((((((....)))))) | -40.9 kcal/mol | 51.3 °C
GCTCCCGGAAACGGGGGC ((.((((....)))).)) | -26.7 kcal/mol | 68.5 °C
CGCGAACGGAAACGTGCG (((..(((....)))))) | -47.6 kcal/mol | 49.6 °C
GGAACGGGAAACCGTTTC (.(((((....))))).) | -24.5 kcal/mol | 49.7 °C
GCGCGGCGAAAGCTTCGC (((..((....))..))) | -20.8 kcal/mol | 55.8 °C
GGTTTCCCGAAAGGGACC (((..(((....)))))) | -12.3 kcal/mol | 33.8 °C
GGTGTCGAAAGACTAACC ((((((....)))..))) | -20.9 kcal/mol | 40.4 °C
GTCCCCTCGAAAGAGGAC (((..(((....)))))) | -8.53 kcal/mol | 33.6 °C
GGGTGAGCGAAAGCTCCC (((..(((....)))))) | -12.6 kcal/mol | 49.1 °C
GATCGACATCTCGATC ((((((....)))))) | -36 kcal/mol | 50.3 °C
GCTACGCGAAAGCTGAGC (((..((....))..))) | -15.2 kcal/mol | 46.2 °C
GCCGAGCGAAAGCTACGC ((..(((....)))..)) | -12.1 kcal/mol | 45.8 °C
GTCGTCGAAAGACGGGAC ((((((....)))..))) | -10.3 kcal/mol | 41.4 °C
GATCTAGACCTAGATC ((((((....)))))) | -32.8 kcal/mol | 47.2 °C
GCCTCCGAAAGGAGCGGC ((((((....)))..))) | -15.6 kcal/mol | 52.3 °C

Sequence | folding enthalpy [1] | Tm [2]
GTGCTCGAAAGAGGCCAC ((((((....)))..))) | -16 kcal/mol | 35.9 °C
GTCGTTGGAAACAACGAC (((((((....))))))) | -41.6 kcal/mol | 67.6 °C
GCCTCTGCGAAAGCAGGC (((..(((....)))))) | -8.17 kcal/mol | 50 °C
GGTAGTGGAAACACTGTC (..((((....))))..) | -20.9 kcal/mol | 29.2 °C
GGCTCCGAAAGGAAGGCC ((((((....)))..))) | -29.7 kcal/mol | 52.6 °C
GCACTGCGAAAGCGATGC (((..((....))..))) | -19.7 kcal/mol | 45 °C
GCTTGCGAAAGCACGAGC ((((((....)))..))) | -15.9 kcal/mol | 46.9 °C
GCTTCTGCGAAAGCAAGC (((..(((....)))))) | -9.99 kcal/mol | 38.3 °C
GCAAAGCGAAAGCAGTGC (((..((....))..))) | -14 kcal/mol | 44.7 °C
GTCGGCGGAAACACCGAC (((((.(....).))))) | -37.9 kcal/mol | 55.3 °C
GCCCTGGGAAACCAAGGC (((.(((....))).))) | -30.1 kcal/mol | 44.8 °C
GATCGACGTTTCGATC ((((((....)))))) | -42.5 kcal/mol | 50.9 °C
GCGGTTACCGC ((((...)))) | -28.8 kcal/mol | 59.2 °C
GAACGCGAAAGCGATTC ((((((....))).))) | -14.1 kcal/mol | 45.7 °C
GCTATGCGAAAGCGCAGC (((..((....))..))) | -18 kcal/mol | 36.8 °C
GCTAGGCGAAAGCTTGGC ((.(.((....)).).)) | -20.6 kcal/mol | 45.2 °C
GACTTGGGAAACCGAGTC ((((.((....)).)))) | -45.3 kcal/mol | 49.5 °C
GATCAAGACCTTGATC ((((((....)))))) | -40.2 kcal/mol | 50.1 °C
GCACCGCGAAAGCCATGC (((..((....))..))) | -9.79 kcal/mol | 28.6 °C
GTTAGGGGAAACCCTGAC ((.((((....)))).)) | -28.4 kcal/mol | 45.6 °C
GCGTGCTCACGC ((((....)))) | -25 kcal/mol | 58.6 °C
GGTATTGAAAAATACC ((((((....)))))) | -38.8 kcal/mol | 49 °C
GACGCAGGAAACTGCATC ((.((((....)))).)) | -13.5 kcal/mol | 36.2 °C

Sequence | folding enthalpy [1] | Tm [2]
GATCTCTCGTGAGATC ((((((....)))))) | -40 kcal/mol | 52.5 °C
GAGGATACGAAAGTACTC (((..(((....)))))) | -9.94 kcal/mol | 26.8 °C
GGTTTCGAAAGAAAAACC ((((((....)))..))) | -23.4 kcal/mol | 33.6 °C
GGGTTCCGAAAGGAGCCC (((.(((....))).))) | -39.8 kcal/mol | 67.1 °C
GAATTCCGAAAGGATTC (((.(((....)))))) | -20.2 kcal/mol | 38.4 °C
GGGATCGAAAGATATCCC ((((((....)))..))) | -25 kcal/mol | 39.8 °C
GATCTGAGTGCAGATC ((((((....)))))) | -31.1 kcal/mol | 49.2 °C
GTACGGGCGAAAGCCTAC (((..(((....)))))) | -8.32 kcal/mol | 30 °C
GTTGTCGGAAACGGCAAC ((((.((....)).)))) | -37.7 kcal/mol | 56.2 °C
GGAGTACCGAAAGGTTCC (((..(((....)))))) | -15 kcal/mol | 36.3 °C
GGTTACCCGAAAGGGACC (((..(((....)))))) | -12.9 kcal/mol | 35.2 °C
GTCTGCGAAAGCAGGAC ((((((....))).))) | -11.4 kcal/mol | 57.8 °C
GGCCACGAAAGTGCGCC ((((((....))).))) | -32.8 kcal/mol | 63.6 °C
GATCGGAAGTCCGATC ((((((....)))))) | -38.9 kcal/mol | 55.2 °C
GCCTGGCGAAAGCGACGC ((.(.((....)).).)) | -6.72 kcal/mol | 36 °C
GCGTGCCTACGC ((((....)))) | -27.6 kcal/mol | 57 °C
GCAAGGGGAAACCCCTAC (.(.(((....))).).) | -12 kcal/mol | 28.7 °C
GCTTCGGGAAACTGGAGC (((.(.(....).).))) | -32.7 kcal/mol | 39.1 °C
GTGGGATCGAAAGATCAC (((..(((....)))))) | -44.4 kcal/mol | 54.4 °C
GAGAGCACGAAAGTGCTC (((..(((....)))))) | -7.79 kcal/mol | 64.1 °C
GGTGACGGAAACGCCACC ((((.((....)).)))) | -48 kcal/mol | 54.3 °C
GTTGCGCGAAAGCGTAAC (((.(((....))).))) | -29.8 kcal/mol | 58.1 °C
GCTTCCGGAAACAGAAGC (((((.(....).))))) | -30.6 kcal/mol | 41.9 °C
